This passage reports IC50 results from BindingDB's records for doi:10.1021/jm201131n (Academia Sinica, 2011).

Experiment [1] concerns the target T1, Glutathione S-transferase A2 (Homo sapiens, UniProt P09210).
T1 sequence (P09210 whole entry): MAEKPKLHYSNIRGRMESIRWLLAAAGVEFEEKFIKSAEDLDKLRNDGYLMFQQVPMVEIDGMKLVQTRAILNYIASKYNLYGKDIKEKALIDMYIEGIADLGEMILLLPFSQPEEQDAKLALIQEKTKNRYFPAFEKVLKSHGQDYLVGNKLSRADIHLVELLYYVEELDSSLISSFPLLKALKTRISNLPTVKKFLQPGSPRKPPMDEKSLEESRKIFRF
In words: Inhibition of human GSTA2 using GSH as substrate after 3 mins by spectrophotometry. The method in brief:
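Human GST enzyme preincubated with inhibitor (0–200 μM) in 100 mM potassium phosphate pH 6.5 at 37 °C (GSTM1 at 32 ng). Reaction started with GSH (final 2 mM) and followed at 340 nm for 3 min. IC50 by nonlinear regression, mean ± SEM, n = 3. Percent inhibition at 100 μM is not corrected for glutathione conjugate formation.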

Experiment [2] has as its target Glutathione S-transferase P (Homo sapiens, UniProt P09211). In words: Inhibition of human GSTP1-1 using GSH as substrate after 3 mins by spectrophotometry.

One may read the IC50 as the concentration needed to halve the response being measured. A higher IC50 goes with weaker potency in that assay.

Glutathione S-transferase P, sequence (P09211 whole entry): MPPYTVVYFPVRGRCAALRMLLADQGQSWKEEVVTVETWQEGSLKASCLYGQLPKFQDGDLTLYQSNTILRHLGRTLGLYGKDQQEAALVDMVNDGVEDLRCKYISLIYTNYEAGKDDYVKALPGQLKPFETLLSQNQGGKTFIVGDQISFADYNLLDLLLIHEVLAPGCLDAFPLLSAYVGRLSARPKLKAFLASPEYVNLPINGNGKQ

Take `CO[C@H]1CC(COC(C)=O)C(=O)C(=O)[C@H]1O` (stereo partly specified): the concentration for half-maximal inhibition (IC50) in experiment [1] and in experiment [2] was over 100 µM in each case.

`CC(=O)OCC1C[C@H](O)[C@H](O)C(=O)C1=O` (stereo partly specified): the IC50 in experiment [1] and in experiment [2] was over 100 µM in each case. On to `CC(=O)OCC1C[C@@H](O)[C@H](O)C(=O)C1=O` (stereo partly specified), for which the IC50 in experiment [1] and in experiment [2] was over 100 µM throughout. With `CC(=O)OCC1CC(O)[C@H](O)C(=O)C1=O` (stereo partly specified), the half-inhibitory concentration (IC50) in experiment [1] and in experiment [2] was over 100 µM each time. `CO[C@]1(C)O[C@H]2[C@H](O)C(C=O)CC(=O)[C@@H]2O[C@@]1(C)OC` (stereo partly specified) displayed a half-maximal inhibitory concentration (IC50) in experiment [1] of over 100 µM. With `CO[C@@H]1CC(COC(C)=O)C(=O)C(=O)[C@H]1O` (stereo partly specified), the 50% inhibitory concentration (IC50) in experiment [1] and in experiment [2] was over 100 µM in each case.
